In brackets after ≈: the same amount, converted by molar mass.
Tests used:
[1] = Inhibition of Pseudomonas aeruginosa recombinant His-tagged CFTR inhibitory factor expressed in expressed in Top10 Escherichia coli cells assessed as formation of 6-methoxy-2-naphthaldehyde preincubated for 5 mins followed by addition of CMNGC as substrate measured for 10 mins in presence of BSA by fluorescent-based assay
[2] = Stability in human liver microsomes assessed as compound remaining measured after 60 mins in presence of NADPH by LC-MS/MS analysis; type: ADME; conditions: read-out: Stability
Epoxide hydrolase 1 = target: T1, Epoxide hydrolase 1 (Homo sapiens, UniProt P07099); assay: Inhibition of recombinant human mEH expressed in baculovirus expression system assessed as formation of 6-methoxy-2-naphthaldehyde preincubated for 5 mins followed by addition of CMNGC as substrate by fluorescent-based assay
T1 sequence (P07099 whole entry): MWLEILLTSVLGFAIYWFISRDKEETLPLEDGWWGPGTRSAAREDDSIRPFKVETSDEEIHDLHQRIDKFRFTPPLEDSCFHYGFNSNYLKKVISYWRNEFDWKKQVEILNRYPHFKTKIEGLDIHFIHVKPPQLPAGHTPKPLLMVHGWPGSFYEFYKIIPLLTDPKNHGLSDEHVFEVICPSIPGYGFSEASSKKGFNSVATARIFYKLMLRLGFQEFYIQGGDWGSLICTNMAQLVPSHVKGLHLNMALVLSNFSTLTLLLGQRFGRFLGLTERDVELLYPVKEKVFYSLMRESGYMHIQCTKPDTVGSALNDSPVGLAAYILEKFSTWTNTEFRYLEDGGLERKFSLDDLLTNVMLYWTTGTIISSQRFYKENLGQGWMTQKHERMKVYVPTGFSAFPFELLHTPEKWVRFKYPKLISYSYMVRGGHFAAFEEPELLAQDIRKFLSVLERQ

[3] = Stability in rat GH3 cells expressing TRE and luciferase gene assessed as percentage remaining at 10 uM measured after 24 hrs; type: ADME, cell-based; conditions: read-out: Stability
Outline: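 Compound at 10 µM initial concentration incubated 24 h with GH3.TRE-Luc cells. Read-out is percentage of compound remaining, given as mean±SD.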

[4] = Protein binding in Balb/c mouse plasma at 1 uM by rapid equilibrium dialysis method; type: ADME, cell-free
Outline: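 Mouse plasma protein binding measured at 1 µM compound by rapid equilibrium dialysis.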

[5] = target: T2, Bifunctional epoxide hydrolase 2 (Homo sapiens, UniProt P34913); assay: Inhibition of recombinant human sEH expressed in insect High Five cells preincubated for 5 mins followed by addition of t-DPPO as substrate measured after 10 mins by liquid scintillation counter method; type: cell-based, BTI-TN-5B1-4
T2 sequence (P34913 whole entry): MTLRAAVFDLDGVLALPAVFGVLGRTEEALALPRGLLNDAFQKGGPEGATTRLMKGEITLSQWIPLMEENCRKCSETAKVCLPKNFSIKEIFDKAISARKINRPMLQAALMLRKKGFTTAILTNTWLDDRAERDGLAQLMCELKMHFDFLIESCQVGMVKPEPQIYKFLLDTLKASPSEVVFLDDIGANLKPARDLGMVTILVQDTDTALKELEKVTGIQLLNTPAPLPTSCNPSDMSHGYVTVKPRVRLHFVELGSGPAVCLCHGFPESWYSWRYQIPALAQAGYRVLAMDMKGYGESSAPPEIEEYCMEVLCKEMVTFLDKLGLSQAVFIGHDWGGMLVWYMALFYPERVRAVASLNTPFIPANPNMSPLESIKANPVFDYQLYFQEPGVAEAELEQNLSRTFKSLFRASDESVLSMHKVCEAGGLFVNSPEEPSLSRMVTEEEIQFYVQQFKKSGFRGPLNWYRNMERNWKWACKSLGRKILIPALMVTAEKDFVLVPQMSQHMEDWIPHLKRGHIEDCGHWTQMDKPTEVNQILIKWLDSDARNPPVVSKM

[6] = Equilibrium solubility of the compound in sodium phosphate buffer at pH 7.4 measured after 24 hrs by LC-MS/MS analysis; type: physicochemical
[7] = Agonist activity at thyroid hormone receptor in rat GH3 cells expressing TRE measured after 24 hrs in presence of T3 by luciferase reporter gene assay; type: cell-based; conditions: GH3, 24 h
Outline: (§1)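 GH3.TRE-Luc cells grown in regular growth medium, then seeded into 24-well plates for 24 h. Cells exposed 24 h with or without T3 plus test chemical in DMSO, kept at 0.5% (v/v) in exposure medium. Viability by total protein (BCA assay). Luciferase activity read on lysed cells.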

Liver microsome = assay: Half life in human liver microsomes measured after 60 mins in presence of NADPH by LC-MS/MS analysis; type: ADME; conditions: 1 h
[8] = Cytotoxicity against human CFBE cells at 10 uM by Cytotox 96 non-radioactive cytotoxicity assay; type: cell-based
[9] = Antagonist activity at thyroid hormone receptor in rat GH3 cells expressing TRE at 10 uM measured after 24 hrs in presence of T3 by luciferase reporter gene assay; type: cell-based; conditions: GH3, 24 h; outline: as §1
GH3 = assay: Cytotoxicity against rat GH3 cells expressing TRE and luciferase gene assessed as cell viability; type: cell-based
Outline: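 GH3.TRE-Luc cells were seeded in 24-well plates for 24 h, then exposed for 24 h to test chemical in DMSO (0.5% v/v final), with or without T3. Viability per well was taken as total protein by BCA assay. Compounds were tested up to 10 µM.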

CCOC(=O)CC(=O)Nc1cc(Cl)c(Oc2ccc(O)c(Br)c2)c(Cl)c1
IC50 [1]: 4.9 µM

CCOC(=O)CC(=O)Nc1cc(Cl)c(Oc2ccc(O)c(C(C)C)c2)c(Cl)c1
IC50 [1]: 3.8 µM

CCOC(=O)CC(=O)Nc1ccc(Oc2ccc(O)c(C(C)C)c2)c(Cl)c1
IC50 [1]: 11.6 µM

CCOC(=O)CCC(=O)Nc1cc(Br)c(Oc2ccc(O)c(C(C)C)c2)c(Br)c1
IC50 [1]: 5.5 µM

CCC(=O)Nc1cc(Cl)c(Oc2ccc(O)c(-c3ccc(C(=O)O)cc3)c2)c(Cl)c1
IC50 [1]: 10.5 µM

CCOC(=O)CC(=O)Nc1cc(Br)c(Oc2ccc(O)c(C(C)C)c2)c(Br)c1
IC50 [1]: 6.7 µM

CCC(=O)Nc1cc(Cl)c(Oc2ccc(O)c(-c3cccc(C(N)=O)c3)c2)c(Cl)c1
IC50 [1]: 0.46 µM

CCC(=O)Nc1cc(Cl)c(Oc2ccc(O)c(-c3ccccc3)c2)c(Cl)c1
remaining at 1 h [2]: 63%
IC50 [1]: 1.4 µM

CCC(=O)Nc1cc(Cl)c(Oc2ccc(O)c(-c3ccc(C(=O)NC)cc3)c2)c(Cl)c1
IC50 [1]: 1.7 µM

CCCCCCCCCSC(C)C(N)=O (configuration not stated)
IC50 (Epoxide hydrolase 1): 6 µM

CC(C)c1cc(Oc2c(Br)cc(NC(=O)CCC(=O)O)cc2Br)ccc1O
IC50 [1]: 3.2 µM

CC(=O)Nc1cc(Br)c(Oc2ccc(O)c(C(C)C)c2)c(Br)c1
IC50 [1]: 8.8 µM

CC(C)c1cc(Oc2c(Br)cc(N)cc2Br)ccc1O
IC50 [1]: 9.7 µM

CCOC(=O)CC(=O)Nc1cc(Cl)c(Oc2ccc(O)cc2Br)c(Cl)c1
IC50 [1]: 29.3 µM

CCC(=O)Nc1cc(Cl)c(Oc2ccc(O)c(-c3ccc(C#N)cc3)c2)c(Cl)c1
IC50 [1]: 11.9 µM

CCC(=O)Nc1cc(Cl)c(Oc2ccc(O)c(-c3ccc(NC(N)=O)cc3)c2)c(Cl)c1
remaining at 24 h, 10 µM [3]: 103%
PPB [4]: > 99%
IC50 [5]: 7.5 µM
solubility thermodynamic at 24 h [6]: 21 µM (≈ 9.67 µg/mL)
EC50 [7]: > 10 µM
t1/2 (Liver microsome): 29 min
Activity [8]: Non-toxic
inhibition at 10 µM [9]: 28%
IC50 (Epoxide hydrolase 1): 26.3 µM
IC50 [1]: 0.29 µM
Activity (GH3): Non-toxic

CCOC(=O)CC(=O)Nc1cc(Cl)c(Oc2ccc(O)c(C(F)(F)F)c2)c(Cl)c1
IC50 [1]: 3 µM

CCOC(=O)CC(=O)Nc1cc(Br)c(Oc2cccc(C(C)C)c2)c(Br)c1
IC50 [1]: > 50 µM

CCC(=O)Nc1cc(Cl)c(Oc2ccc(O)c(-c3ccc(C(N)=O)cc3)c2)c(Cl)c1
remaining at 24 h, 10 µM [3]: 106%
PPB [4]: > 99%
IC50 [5]: 8.6 µM
solubility thermodynamic at 24 h [6]: 0.17 µM (≈ 0.0757 µg/mL)
EC50 [7]: > 10 µM
t1/2 (Liver microsome): 15 min
Activity [8]: Non-toxic
inhibition at 10 µM [9]: 66%
IC50 (Epoxide hydrolase 1): 17.2 µM
IC50 [1]: 0.35 µM
Activity (GH3): Non-toxic

CCOC(=O)CC(=O)Nc1cc(Cl)c(Oc2ccc(O)cc2)c(Cl)c1
IC50 [1]: > 50 µM

CCC(=O)Nc1cc(Cl)c(Oc2ccc(O)c(-c3ccc(S(N)(=O)=O)cc3)c2)c(Cl)c1
IC50 [1]: 2 µM

CCC(=O)Nc1cc(Cl)c(Oc2ccc(O)c(-c3ccc(C(C)=O)cc3)c2)c(Cl)c1
remaining at 24 h, 10 µM [3]: 74%
PPB [4]: > 99%
IC50 [5]: 7.7 µM
solubility thermodynamic at 24 h [6]: < 0.04 µM
EC50 [7]: > 10 µM
t1/2 (Liver microsome): 5.7 min
inhibition at 10 µM [9]: 33%
IC50 (Epoxide hydrolase 1): 97.8 µM
IC50 [1]: 0.35 µM

CCOC(=O)CC(=O)Nc1cc(Br)c(Oc2ccc(OC)c(C(C)C)c2)c(Br)c1
IC50 [1]: > 25 µM

CCOC(=O)CC(=O)Nc1cc(Cl)c(Oc2ccc(O)c(I)c2)c(Cl)c1
IC50 [1]: 3.8 µM

C#Cc1cc(Oc2c(Cl)cc(NC(=O)CC(=O)OCC)cc2Cl)ccc1O
IC50 [1]: 2.9 µM

CCC(=O)Nc1cc(Cl)c(Oc2ccc(O)c(-c3cccc(C#N)c3)c2)c(Cl)c1
IC50 [1]: 0.58 µM

CCC(=O)Nc1cc(Cl)c(Oc2ccc(O)c(-c3ccc(NC(C)=O)cc3)c2)c(Cl)c1
IC50 [1]: 15.6 µM

CCC(=O)Nc1cc(Br)c(Oc2ccc(O)c(C(C)C)c2)c(Br)c1
IC50 [1]: 7.5 µM
